# Laboratory results from PubChem BioAssay AID743214 (The Scripps Research Institute Molecular Screening Center, 2013).
# In all, about 2,100 compounds went through this assay and about 10 (0.5%) were called active.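 The calls were made as follows: active = mean triplicate inhibition above the solvent-only control wells' mean plus 3 SD (cut at about 12% in these data); inactive = the rest.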 A selection follows.
# Biological target: Disintegrin and metalloproteinase domain-containing protein 17 (Homo sapiens) (UniProt P78536)
# Sequence (P78536 215-824 limits assumed): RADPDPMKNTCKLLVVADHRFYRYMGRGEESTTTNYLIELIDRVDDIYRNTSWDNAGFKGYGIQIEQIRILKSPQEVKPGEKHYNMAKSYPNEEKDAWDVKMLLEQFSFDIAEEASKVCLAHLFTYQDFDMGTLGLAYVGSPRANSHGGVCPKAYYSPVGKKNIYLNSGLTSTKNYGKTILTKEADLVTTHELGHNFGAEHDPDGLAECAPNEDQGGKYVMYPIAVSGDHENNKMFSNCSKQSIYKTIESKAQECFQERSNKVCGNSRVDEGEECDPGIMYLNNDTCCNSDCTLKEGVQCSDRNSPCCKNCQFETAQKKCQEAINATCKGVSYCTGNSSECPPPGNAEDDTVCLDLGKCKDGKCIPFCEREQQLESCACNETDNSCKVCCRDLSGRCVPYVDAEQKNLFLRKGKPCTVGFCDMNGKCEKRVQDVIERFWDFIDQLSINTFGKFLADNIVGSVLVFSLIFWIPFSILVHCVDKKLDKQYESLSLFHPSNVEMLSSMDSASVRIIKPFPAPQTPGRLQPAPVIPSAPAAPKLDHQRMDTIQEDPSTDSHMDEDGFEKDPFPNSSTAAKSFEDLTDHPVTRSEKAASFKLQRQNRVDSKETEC
# Test: ADAM17 inhibitors, counter-screen for ADAM10 exosite inhibitor project, biochemical, QFRET, high throughput (AID 743214);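 also: 0% = DMSO wells and 100% = marimastat wells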
# Conditions: ADAM17 QFRET peptide cleavage, EDANS fluorescence; at 6.95 µM; stronger effect = higher value
# Outline: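 System: ADAM17 protease, QFRET substrate; control set: marimastat 1 µM and DMSO wells; signal: EDANS fluorescence, excitation 359 nm, emission 460 nm; incubation: 30 min compound–enzyme preincubation, then 3 h reaction, both 25 °C; compound: single nominal compound dose of 6.95 µM; replicates: three repeats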
row,Compound,inhibition
1,Cn1c(CNc2nc(-c3ccccc3)cs2)nnc1SCC(=O)c1ccccc1,0.06% (inactive)
2,COc1ccc(C(CCN(Cc2ccc(OC)c(OC)c2)C(=O)CCl)c2ccccc2)cc1 (stereo not drawn),1.03% (inactive)
3,CCOc1cc(/C=N/NC(=O)c2cc(-c3ccccc3)nc3ccccc23)ccc1O,4.94% (inactive)
4,O=C(CSC1=NCCS1)Nc1nc(-c2ccccc2)cs1,0.66% (inactive)
5,COc1ccc(OCCCn2cccc2/C=C2/C(=N)N3OC(C)=CC3=NC2=O)cc1,0.03% (inactive)
6,Cc1ccc(/C=N/NC(=O)CSc2nc3ccccc3o2)cc1,0.11% (inactive)
7,COc1cc(/C=C2/SC(=S)N(Cc3ccccc3)C2=O)cc(OC)c1O,3.03% (inactive)
8,CN(C)S(=O)(=O)c1cccc(NC(=O)COC(=O)C2(c3ccccc3F)CCCC2)c1,0.96% (inactive)
9,N/C(Cc1ccc([N+](=O)[O-])cc1)=N\OC(=O)COc1ccc2ccccc2c1,1.74% (inactive)
10,O=C1NC(Nc2nc3ccccc3s2)(C(F)(F)F)C(=O)N1C1CCCCC1 (stereo not drawn),0.94% (inactive)
11,COc1cc(C2CC(=O)N3CN(Cc4ccccc4)CSC3=C2C#N)ccc1OCc1ccccc1 (stereo not drawn),2.1% (inactive)
12,O=C(OCc1ccc(-c2ccccc2)cc1)c1cccc(O)c1,4.02% (inactive)
13,COC(=O)[C@@]12C[C@@H](CC(=O)NCCCCc3ccccc3)C(=O)N(CCc3ccc(OC)c(OC)c3)C1=CCC(C)(C)C2,0.87% (inactive)
14,COc1cc(Cl)c(S(=O)(=O)N2CCN(Cc3ccc4c(c3)OCO4)CC2)cc1Cl,1.24% (inactive)
15,CCOc1ccc(Nc2oc(Cc3ccccc3)nc2C#N)cc1,1.58% (inactive)
16,CCOc1ccc(Br)cc1S(=O)(=O)Nc1ccc(C(=O)OC(C)C(=O)N(C)c2ccccc2)cc1 (stereo not drawn),2.71% (inactive)
17,C=CCC[C@@H](Cc1ccc(F)cc1)C(=O)O[C@H](CNC(=O)[C@H](CC=C)CC(=O)N(CCO)Cc1ccccc1)c1ccccc1,3.84% (inactive)
18,O=C(Cc1ccc(Cl)c(Cl)c1)Nc1ccc(SC(F)F)cc1,2.25% (inactive)
19,CC(C)(C)c1ccc(S(=O)(=O)NCC2CCN(C(=O)C(=O)c3cc4ccccc4o3)CC2)cc1,1.76% (inactive)
20,COc1ccc(Cl)cc1NC(=O)COC(=O)C(CC(C)C)N1C(=O)C2CC=CCC2C1=O (stereo not drawn),0.79% (inactive)
21,CC(C)(C)c1ccc(C(=O)Nc2cc(Cl)c(Br)cc2C(=O)O)cc1,0.16% (inactive)
22,CCCCCc1c(-c2ccc(OC)c(OC)c2)ncn1CCc1ccccc1OC,1.69% (inactive)
23,Cc1ccc(NS(=O)(=O)c2ccc(C)c(NC(=O)COc3ccc4ccccc4c3)c2)c(C)c1,4.43% (inactive)
